Source: paper PMC11903327 (Clinical and Translational Science, 2025)
Values after ≈ are worked out from the molar mass of the structure shown. Where two headings read alike, the source gives them in different places.

Experiments:
[1] = healthy subjects, cited from earlier work
[2] = Biopharmaceutical classification system; type: physicochemical; details: based on low aqueous solubility and high in vitro permeability
[3] = single oral radiolabeled fruquintinib 5 mg; cited from earlier work
[4] = system: colorectal adenocarcinoma‐2 cell; details: colorectal adenocarcinoma-2 cells; cited from earlier work
[5] = In vitro aqueous solubility in buffer systems across pH 1 to 6.8; type: physicochemical; details: 37 °C, thermodynamic from solid
[6] = healthy Chinese subjects, fruquintinib 4 mg, cited from earlier work
[7] = Phase 1 dose-escalation study, QD dosing; cited from earlier work
pKa = type: physicochemical
[8] = type: in vivo, human; details: for CL/F: arithmetic mean (SD)
In short: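 Healthy nonsmoking adults aged 18–55, BMI 18–29 kg/m2. Randomized fed/fasted crossover: single 5 mg oral dose fasted or 30 min after a high-fat breakfast (~800–1000 kcal, 50% fat), with ≥14-day washout. Period 3: rabeprazole 40 mg QD with breakfast for 6 days, then fasted 1 h before dosing. Plasma sampled pre-dose to 168 h, LC-MS/MS (1.00–750 ng/mL). Noncompartmental PK; mixed-effects geometric LSM ratios, 90% CIs.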

[9] = type: in vivo, human
[10] = ref Takeda data on file, cited from earlier work
[11] = Clinical mass balance study with radiolabelled fruquintinib; type: in vivo, human; details: single 5 mg dose in humans; inferred from metabolic profile
[12] = clinical dose of 5 mg; cited from earlier work

SMILES: CNC(=O)c1c(C)oc2cc(Oc3ncnc4cc(OC)c(OC)cc34)ccc12 [Fruquintinib]
- change in fruquintinib exposure ([1]; coadministration with a CYP3A inducer): decreased
- change in fruquintinib AUC or Cmax ([1]; coadministration with a CYP3A inhibitor): no clinically meaningful change
- biopharmaceutical classification system (BCS) class [2]: class 2
- dose recovered in feces [3]: 30%
- unchanged fruquintinib in feces, of the administered dose [3]: 5.34%
- unchanged fruquintinib in urine, of the administered dose [3]: 0.50%
- apical-to-basolateral apparent permeability [4]: 30 ×10⁻⁶ cm/s
- efflux ratio [4]: ~1
- solubility at 48 h ([5]; pH 1, simulated gastric fluid): 130 µg/mL (≈ 330 µM)
- solubility at 48 h ([5]; pH 4.5, aqueous buffer): 0.9 µg/mL (≈ 2.29 µM)
- solubility at 48 h ([5]; pH 6.8, aqueous buffer): 0.9 µg/mL (≈ 2.29 µM)
- effect of a high-fat meal on the PK of fruquintinib [6]: no clinically significant effect
- least squares GMR (90% CI) for AUC0-inf ([6]; high-fat meal vs fasted): 97.2% (94.0%–100.4%)
- least squares GMR (90% CI) for Cmax ([6]; high-fat meal vs fasted): 82.9% (76.7%–89.5%)
- maximum-tolerated dose [7]: 4 mg
- pKa (pKa): 2.78
- time after dosing at which peak concentrations were achieved ([8]; fruquintinib 5 mg oral, under fed and fasted conditions): approximately 4 h
- effects of food or rabeprazole on fruquintinib PK ([8]; healthy subjects, fruquintinib 5 mg): No clinically relevant effects
- Tmax ([8]; human, plasma, oral): 0.5 h
- Tmax ([8]; human, plasma, po, 5 mg): 4 h
- CL/F ([8]; single oral fruquintinib 5 mg + rabeprazole 40 mg, fasted): 15.6 (4.59) mL/min
- CL/F ([8]; single oral fruquintinib 5 mg, fasted (reference)): 17.1 (5.22) mL/min
- CL/F ([8]; single oral fruquintinib 5 mg, fed (high-fat meal)): 16.3 (4.32) mL/min
- Tmax ([8]; single oral fruquintinib 5 mg, fed (high-fat meal), median (minimum–maximum)): 4.00 (2.00–6.00) h
- relation of AEs to fruquintinib ([9]; all five AEs): not related
- severity of AEs ([9]; all five AEs): mild
- subjects reporting AEs ([9]; four of 14 subjects, five AEs, all treatment periods): 29%
- changes in chemistry, hematology, urinalysis and coagulation laboratory test results ([9]; over time during the study): no clinically significant changes
- tolerability ([9]; with or without food or with rabeprazole): well tolerated
- time stable in simulated gastric fluids ([10]; simulated gastric fluids): at least 1 h
- time stable in simulated intestinal fluids ([10]; simulated intestinal fluids): at least 3 h
- fraction of the dose absorbed [11]: > 85%

SMILES: CNC(=O)c1ccccc1Sc1ccc2c(/C=C/c3ccccn3)n[nH]c2c1 [axitinib]
- DDI (based on AUC) when combined with rabeprazole [12]: no clinically meaningful DDI
- food effect [12]: no clinically meaningful food effect
